{"data": "Assay results gathered from unrelated publications", "target": "Serine/threonine-protein kinase VRK2 (VRK2, Homo sapiens, UniProt Q86Y07)", "note": "Lines come from different studies, so protocols differ."}
{"Structure (SMILES)": "CN(C)c1ncc(F)c(-c2cnn3ncccc23)n1", "test": "binding", "setting": "1 µM", "remaining binding": "100%"}
{"Structure (SMILES)": "O=C(NCCCN1CCOCC1)c1ccc(Nc2ncc(Cl)c(-c3ccc(Cl)s3)n2)cc1", "test": "binding, competition with immobilised ligand", "setting": "1 µM", "remaining binding": "64%"}
{"Structure (SMILES)": "CC(=O)C1=C(C)N(c2cccc(C(F)(F)F)c2)C(=O)N[C@@H]1c1ccc(C#N)nc1", "test": "cell-free assay, competition with immobilised ligand", "setting": "1 µM", "remaining binding": "77.6%"}
{"Structure (SMILES)": "CNC(=O)[C@@H]1CC[C@@H](n2c(-c3ccc4cnccc4c3)nc3ccc(C(=O)NCc4cccc(C(N)=O)c4)cc32)C1", "test": "binding, competition with immobilised ligand", "setting": "1 µM", "remaining binding": "100%"}
{"Structure (SMILES)": "CN(C)c1nccc(-c2cnc3ncccn23)n1", "test": "binding", "setting": "1 µM", "remaining binding": "64%"}
{"Structure (SMILES)": "O=C(NCCCC1CCCCC1)c1ccc(CNC(=O)c2cnn(-c3ccccc3)c2C(F)(F)F)cc1", "test": "cell-free assay, competition with immobilised ligand", "setting": "0.1 µM", "remaining binding": "100%"}
{"Structure (SMILES)": "O=C(Nc1c[nH]nc1C(=O)NC1CCNCC1)c1cc(F)cc(F)c1", "test": "binding, competition with immobilised ligand", "setting": "1 µM", "remaining binding": "100%"}
{"Structure (SMILES)": "CN(C)c1nccc(-c2cnn3ncccc23)n1", "test": "binding", "setting": "1 µM", "remaining binding": "80%"}
{"Structure (SMILES)": "CCCNc1nc(C#Cc2ccc(Cl)s2)nc2c1ncn2[C@H]1[C@H](O)[C@H](O)[C@]2(C(=O)NC)C[C@H]12", "test": "binding, competition with immobilised ligand", "setting": "10 µM", "remaining binding": "31%"}
{"Structure (SMILES)": "Cc1noc([C@H]2C[C@@H](c3ccc(C(F)(F)F)cc3)CN(C(=O)N3CCS(=O)(=O)C3)C2)n1", "test": "cell-free assay, competition with immobilised ligand", "setting": "1 µM", "remaining binding": "91%"}
{"Structure (SMILES)": "Nc1ncc2c(n1)-c1c([nH]c3ccc(C#CC4CC4)cc13)CCCC2", "test": "binding, competition with immobilised ligand", "setting": "1 µM", "remaining binding": "100%"}
{"Structure (SMILES)": "C[C@@H]1CCN(c2nccc(-c3cnn4ncccc34)n2)C1", "test": "binding", "setting": "1 µM", "remaining binding": "82%"}
{"Structure (SMILES)": "CN([C@@H]1CCc2c(CC(=O)O)c3cc(S(C)(=O)=O)ccc3n2C1)S(=O)(=O)c1ccc(F)cc1", "test": "cell-free assay, competition with immobilised ligand", "setting": "1 µM", "remaining binding": "94%"}
{"Structure (SMILES)": "N[C@H]1CCN(c2nccc(-c3cnn4ncccc34)n2)C1", "test": "binding", "setting": "1 µM", "remaining binding": "83%"}
{"Structure (SMILES)": "CNC(=O)Nc1ccc2c(c1)CC[C@@]21OC(=O)N(CC(=O)N(Cc2ccc(F)cc2)[C@@H](C)C(F)(F)F)C1=O", "test": "cell-free assay, competition with immobilised ligand", "setting": "1 µM", "remaining binding": "91%"}
{"Structure (SMILES)": "O=C(c1ccc(Nc2nccc(-c3cc4ccccc4s3)n2)cc1)N1CCC(N2CCCC2)CC1", "test": "binding, competition with immobilised ligand", "setting": "1 µM", "remaining binding": "35%"}
{"Structure (SMILES)": "Cc1cnn2ncc(-c3ccnc(N(C)C)n3)c2c1", "test": "binding", "setting": "1 µM", "remaining binding": "96%"}
{"Structure (SMILES)": "C[C@H](c1ccnc(Nc2nc3ccc(-c4cc(N(C)C)ncn4)cc3[nH]2)c1)N1CCN(C(=O)CC(F)(F)F)CC1", "test": "cell-free assay, competition with immobilised ligand", "setting": "0.1 µM", "remaining binding": "94%"}
{"Structure (SMILES)": "C=CC(=O)N1CCC(C(=O)NCC(=O)N2CCN(c3nc(-c4cnc(N)nc4C(F)F)nc(N4CCOCC4)n3)CC2)CC1", "test": "binding, competition with immobilised ligand", "setting": "1 µM", "remaining binding": "93%"}
{"Structure (SMILES)": "c1cnn2ncc(-c3ccnc(N4CCC45COC5)n3)c2c1", "test": "binding", "setting": "1 µM", "remaining binding": "74%"}
{"Structure (SMILES)": "c1cncc(-c2cccc(Nc3nccc(NC4CCCCC4)n3)c2)c1", "test": "binding, competition with immobilised ligand", "setting": "10 µM", "remaining binding": "82%"}
{"Structure (SMILES)": "CCCCN(CCCC)C(=O)CN1C[C@@H](c2cc(OC)c3c(c2)OCO3)[C@H](C(=O)O)[C@H]1CC(C)(C)CCC", "test": "cell-free assay, competition with immobilised ligand", "setting": "1 µM", "remaining binding": "95.4%"}
{"Structure (SMILES)": "O=C(c1ccc(Nc2ncc(Cl)c(-c3cc4ccccc4s3)n2)cc1)N1CCC(N2CCCC2)CC1", "test": "binding, competition with immobilised ligand", "setting": "1 µM", "remaining binding": "70%"}
